Source: PubChem (several laboratories)
cardiac RTF act: increases calcium sensitivity of human cardiac regulated thin filaments; P19429+P45379; IANBD-labeled TnC RTF fluorescence at EC20 calcium; 0% EC20 calcium, 100% full calcium; activation, % at 7.2 µM; actives 0.24% (n = 340,000); AID 493008;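 active = activation above the mean over all tested compounds plus 3 SD, cut at about 30% in these data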;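 note: rise in fluorescence read as greater calcium sensitivity of cardiac thin filaments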
CRFBP-R2 block: antagonists of CRF-binding protein/CRF-R2 receptor complex; HEK293 CRF-R2/CRF-BP, CRF-induced calcium fluorescence; inhibition, % at 11.8 µM; actives 0.59% (n = 350,000); AID 588475;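 active = inhibition of the ligand-induced calcium signal above about 50% at the single tested concentration, limit read from the data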
CRFBP-R2 agonist: agonists of human CRF-binding protein/CRF-R2 receptor complex | HEK293 CRF-R2/CRF-BP, calcium dye fluorescence (FLIPR); percent of saturating CRF peptide response | activation, % at 13.2 µM | actives 0.46% (n = 350,000) | AID 588473;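 active = activation of at least 50%, plus an integration ratio under a set limit after plate pattern correction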
Tn6 DDE FP: disrupts Tn6 cyclic peptide binding to fibrin D-Dimer-E complex; inhibition, % at 8.3 µM; Fibrin DD(E) TRITC-Tn6 fluorescence polarization displacement; P02675; actives 0.21% (n = 370,000);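 active = inhibition above a per-campaign cutoff: mean of compounds within control limits plus 3 SD, cut at about 15% in these data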
Target sequence (P02675 whole entry, looked up): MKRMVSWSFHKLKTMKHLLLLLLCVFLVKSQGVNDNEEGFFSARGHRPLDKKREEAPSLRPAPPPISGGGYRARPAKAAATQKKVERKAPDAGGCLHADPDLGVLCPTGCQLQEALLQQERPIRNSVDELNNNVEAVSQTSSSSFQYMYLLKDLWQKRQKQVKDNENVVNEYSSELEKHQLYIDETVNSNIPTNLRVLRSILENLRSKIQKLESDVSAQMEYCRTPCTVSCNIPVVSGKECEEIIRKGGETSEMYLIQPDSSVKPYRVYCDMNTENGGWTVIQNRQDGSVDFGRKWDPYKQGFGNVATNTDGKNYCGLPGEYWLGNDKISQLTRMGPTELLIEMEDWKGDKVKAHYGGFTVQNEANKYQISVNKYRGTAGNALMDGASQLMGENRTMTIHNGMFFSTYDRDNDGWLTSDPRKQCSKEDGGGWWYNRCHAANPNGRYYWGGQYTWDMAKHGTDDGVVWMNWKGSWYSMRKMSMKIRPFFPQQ
DDE Tn7 FP inh: disrupts Tn7 cyclic peptide binding to fibrin D-Dimer-E complex; P02675; FP displacement of FITC-Tn7 peptide from fibrin DD(E); 0% = median of compound wells per plate; inhibition, % at 8.3 µM; actives 0.13% (n = 370,000); AID 720508;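 active = inhibition above the mean of compounds falling within the control limits plus 3 SD of them, cut at about 14% in these data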
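system = human fibrin DD(E) protein | quantity = DD(E) 2 µM final | medium = Tris/NaCl/CaCl2 buffer, pH 7.8 | also added = labelled Tn7 tracer, 0.1 µM | compound dosing = single point at 8.3 µM | timing = compound with protein 10 min, then 3 h after probe, room temperature | signal = FP measurement | benchmarks = Aha-Tn7 high control | repeats = one replicate per compound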
RTF Ca sens inh: cardiac RTF calcium desensitization; actives 0.12% (n = 340,000); AID 493244; inhibition, % at 7.15 µM; P19429+P45379; IANBD-labeled cardiac RTF, Ca2+ fluorescence;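 active = inhibition above the mean inhibition of all tested compounds plus 3 SD, cut at about 17% in these data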;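 note: assay run at fixed EC70 calcium of 1.6 mM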
DDE Tn6 FP ctr: counter-screen for inhibitors of Tn6 peptide binding to fibrin DD(E); shares compounds with Tn6 DDE FP; TRITC-Tn6 fluorescence polarization displacement; 0% = median of compound wells, not DMSO; inhibition, % at 8.3 µM; actives 2% (n = 680); AID 720621;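 active = inhibition above the mean of test compounds lying between the control limits plus 3 SD of those, cut at about 14% in these data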
Tn6 DDE conf: confirmation of inhibitors of Tn6 binding to human fibrin DD(E); shares compounds with Tn6 DDE FP; FP displacement of TRITC-Tn6 peptide from DD(E); 0% = per-plate median of test wells; inhibition, % at 8.3 µM; actives 10% (n = 680); AID 720631;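 active = inhibition above the mean of compounds lying within the control limits plus 3 SD, cut at about 16% in these data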
Large screens that a line does not name were inactive (follow-up assays come after a bar, where shown). Rows were chosen to be rich in hits. Some 1.4% of all compounds tested hit in one or more screens of this group.

Cc1oc(/N=C/c2ccccc2)c(C#N)c1C	none
Cc1ccc(CNC(=O)CN2CCN(c3ccc(F)cc3)CC2)cc1	none
Cc1ccccc1NC(=O)c1ccccc1NC(=O)c1ccco1	Tn6 DDE FP 16 | DDE Tn6 FP ctr inactive | Tn6 DDE conf inactive
O=C(CN(Cc1ccco1)S(=O)(=O)c1ccccc1)N/N=C/c1cccc(O)c1	Tn6 DDE FP 16 | DDE Tn6 FP ctr inactive | Tn6 DDE conf inactive
O=c1ccc2nc3ccccc3sc-2c1	Tn6 DDE FP 20 (no result: cardiac RTF act, CRFBP-R2 block, CRFBP-R2 agonist, RTF Ca sens inh) | DDE Tn6 FP ctr inactive | Tn6 DDE conf inactive
COc1cc(CC(=O)OCC(=O)NC2CCCCC2C)cc(OC)c1OC (stereo not given)	Tn6 DDE FP 26 | DDE Tn6 FP ctr inactive | Tn6 DDE conf inactive
